Source: PubChem (Broad Institute)
GASC1 inh – inhibitors of GASC-1 (KDM4C) histone demethylase, primary screen, biochemical, single concentration HTS; GST-KDM4C 2-372, H3K9me3 peptide, LANCE TR-FRET; hit rate 0.15% among 96,000; inhibition, % at 12.5 µM; Lysine-specific demethylase 4C (Homo sapiens), Q9H3R0;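 active = mean replicate inhibition above about 25%, with at least 55% of replicates also reaching it, limit read from the data, passing the limit was not always enough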
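Material: GST-tagged GASC-1 (JMJD2C) catalytic fragment, aa 2-372 / Quantity: enzyme final amount 10 nM / Medium: HEPES buffer, pH 7.5, plus ascorbate / Doses: one test concentration per compound / Incubation: 30 min reaction, 60 min detection, RT / Measured by: LANCE TR-FRET / Read-out: inhibition from TR-FRET ratio decrease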
T cruzi growth-1 – T. cruzi intracellular proliferation inhibitors, primary screen, cell-based, beta-gal Tulahuen parasites, NIH3T3 host, luminescence; T. cruzi beta-gal in NIH3T3, GalScreen luminescence, 90 h; inhibition, % at 8.34 µM; hit rate 5.9% among 77,000;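 active = mean inhibition above about 93%, with at least 55% of replicates each passing it, limit read from the data, passing the limit was not always enough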
IDH1 mut inh – inhibitors of IDH1 R132H reductase, primary screen, biochemical, plate reader, single point; Isocitrate dehydrogenase [NADP] cytoplasmic (Homo sapiens), O75874; diaphorase/resazurin fluorescence, 60 min; inhibition, % at 10 µM; hit rate 0.18% among 70,000; in the data active = inhibition above about 34%;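 note: 0% = DMSO and 100% = no enzyme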
Target sequence (O75874 whole entry R132H): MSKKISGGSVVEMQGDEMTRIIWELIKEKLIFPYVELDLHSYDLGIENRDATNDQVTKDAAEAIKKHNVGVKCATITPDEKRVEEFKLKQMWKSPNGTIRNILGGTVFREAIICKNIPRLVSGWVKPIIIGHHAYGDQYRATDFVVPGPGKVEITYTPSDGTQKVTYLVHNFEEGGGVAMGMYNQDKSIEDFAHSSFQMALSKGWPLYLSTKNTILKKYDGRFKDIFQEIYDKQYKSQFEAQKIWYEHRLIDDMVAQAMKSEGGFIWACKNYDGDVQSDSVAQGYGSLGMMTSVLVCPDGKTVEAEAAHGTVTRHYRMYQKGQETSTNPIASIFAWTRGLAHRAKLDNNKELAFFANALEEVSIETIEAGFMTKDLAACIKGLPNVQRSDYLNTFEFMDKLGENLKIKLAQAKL
T cruzi growth-2 – T. cruzi intracellular proliferation inhibitors, confirmation, cell-based, NIH3T3 host, beta-gal parasite, luminescence, cherry-pick. inhibition, % at 8.35 µM. shares compounds with T cruzi growth-1. T. cruzi beta-gal in NIH3T3, GalScreen luminescence, 90 h. hit rate 72% among 5,600. AID 651739, 2012;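 active = mean replicate inhibition above about 95% and at least 55% of replicates individually reaching it, limit read from the data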
T cruzi growth-3 – inhibitors of intracellular T. cruzi replication, confirmation, NIH3T3 host cells, beta-gal parasites, cherry-pick, set 2. shares compounds with T cruzi growth-1. T. cruzi beta-gal in NIH3T3, GalScreen luminescence, 90 h. inhibition, % at 2.09 µM. hit rate 21% among 5,600;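 active = mean inhibition above about 95%, with at least 55% of replicates also reaching it, limit read from the data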;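 note: plate controls were neutral control median for no effect and positive control median for full effect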
NIH3T3 tox – cytotoxicity in mouse NIH/3T3 fibroblasts, confirmation, cytotoxicity control for T. cruzi proliferation inhibitor project, cell-based, cherry-pick, single point; cytotoxicity (signal decrease), % at 8.35 µM; NIH/3T3 viability, CellTiter-Glo ATP luminescence, 90 h; hit rate 14% among 5,600; shares compounds with T cruzi growth-1; AID 651742, 2012;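 active = mean signal decrease across replicates above about 35% based on untreated-well scatter, with enough replicates individually passing, limit read from the data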;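 note: 0% = median of neutral control wells and 100% = median of positive control wells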
3T3 cytotox 2 – NIH/3T3 fibroblast cytotoxicity, confirmation, cytotoxicity control, cell-based, cherry-pick, single point, set 2 | shares compounds with T cruzi growth-1 | NIH/3T3 viability, CellTiter-Glo ATP luminescence, 90 h | inhibition, % at 24.9 µM | hit rate 56% among 5,600;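 active = mean loss of cell viability signal at or above a set limit, and enough replicates individually reaching it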;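 note: 0% = median of neutral control wells and 100% = median of positive control wells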
Starred values were filed as active, the others as inactive; ? = inconclusive; . = no result given. Many of the other results were omitted from the sample, so hits are more common in it than they were.

SMILES	GASC1 inh	T cruzi growth-1	IDH1 mut inh	others
Cc1ccccc1S(=O)(=O)N1CCCCN2[C@@H](CO)[C@H](c3ccc(-c4cccc(F)c4)cc3)[C@@H]2C1	0	106*	.	T cruzi growth-2=88;T cruzi growth-3=103*;NIH3T3 tox=56*;3T3 cytotox 2=103*
COc1ccccc1-c1ccc2c(c1)[C@@H]1[C@@H](CCN1C(=O)C1CCOCC1)[C@H](CO)N2	0	97*	.	T cruzi growth-2=102*;T cruzi growth-3=72;NIH3T3 tox=-23;3T3 cytotox 2=-30
CCC(=O)NC[C@H]1[C@@H](c2ccc(C3=CCCC3)cc2)[C@@H](CO)N1C(C)=O	2	77	.
O=C(C[C@H]1CC[C@@H]2[C@H](COC[C@H](O)CN2S(=O)(=O)c2ccccc2)O1)NCc1ccc2c(c1)OCO2	-1	56	.
Cn1cnc(CCNC(=O)C[C@@H]2CC[C@H]3[C@@H](COC[C@H](O)CN3C(=O)Nc3ccc(C(F)(F)F)cc3)O2)c1	0	52	.
O=C(NC1CCCCC1)N[C@H]1CC[C@@H](CC(=O)N2CCOCC2)O[C@@H]1CO	-1	.	0
COc1ccc(CN(C)C[C@H]2OCCCC[C@@H](C)Oc3ccc(NS(=O)(=O)c4ccc(Cl)cc4)cc3C(=O)N([C@@H](C)CO)C[C@@H]2C)cc1	4	30	.
CCCNC(=O)[C@@H]1[C@@H](CO)[C@@H]2Cn3c(ccc(-c4ccccc4)c3=O)[C@@H]2N1C(=O)C1CCC1	1	102*	.	T cruzi growth-2=16;T cruzi growth-3=19;NIH3T3 tox=-18;3T3 cytotox 2=2
C/C=C/c1cnc2c(c1)C(=O)N([C@H](C)CO)C[C@@H](C)[C@H](CN(C)Cc1ccc(F)cc1)O2	1	-81	-2
O=C(NC1CCCC1)N1CCCCN2[C@H](CO)[C@@H](c3ccc(/C=C/c4ccccc4)cc3)[C@H]2C1	-4	57	.
C[C@@H]1CN([C@@H](C)CO)C(=O)c2ccccc2-c2ccccc2CO[C@H]1CN(C)C(=O)Cc1ccccc1	0	90	.
C[C@@H]1CN([C@@H](C)CO)C(=O)c2cccc(NC(=O)c3ccc(-c4nccs4)cc3)c2O[C@H]1CN(C)C(=O)Nc1ccc(F)cc1	2	4	-2
C[C@@H]1CCCCO[C@@H](CN(C)C(=O)C2CCCCC2)[C@@H](C)CN([C@H](C)CO)C(=O)c2cc(NS(=O)(=O)c3ccc(Cl)cc3)ccc2O1	0	59	.
Cc1cc(C(=O)Nc2cccc3c2O[C@H](CN(C)Cc2ccc(C(=O)O)cc2)[C@@H](C)CN([C@H](C)CO)C3=O)n(C)n1	-1	.	.
CN1C(=O)c2cc(NC(=O)c3ccc(Cl)cc3)ccc2OC[C@H]2O[C@@H](CC(=O)NCc3cccc(F)c3)CC[C@H]21	0	91	.
C[C@@H]1CN([C@@H](C)CO)S(=O)(=O)c2ccc(C3=CCCCC3)cc2O[C@H]1CN(C)S(C)(=O)=O	0	4	.
O=C(C[C@@H]1C=C[C@@H](NC(=O)C2CC2)[C@H](CO)O1)Nc1nccs1	1	88	0
C[C@@H]1CCCCO[C@H](CN(C)S(=O)(=O)c2ccccc2)[C@H](C)CN([C@@H](C)CO)C(=O)c2cc(NS(=O)(=O)c3cccs3)ccc2O1	-1	?	-1	T cruzi growth-2=103*;T cruzi growth-3=46;NIH3T3 tox=-10;3T3 cytotox 2=-8
